{"source": "ChEMBL document CHEMBL1146735", "about": "“Synthesis and biological activity of macrocyclic taxane analogues” (Bioorg Med Chem Lett, 2004)", "key": {"[1]": {"assay": "Compound was evaluated for the ratio of HCT/mdr cell line to that of IC50 of HCT116 cell line", "assay_type": "functional, HCT-116", "summary_of_the_method": "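Resistance ratio: IC50 in the HCT116/mdr line divided by the IC50 in parental HCT116.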"}, "[2]": {"species_on_record": "Homo sapiens", "assay": "Compound was evaluated for the inhibition of tubulin polymerization", "assay_type": "functional", "summary_of_the_method": "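Tubulin polymerization followed by optical density. The value is the compound concentration giving a change of 0.01 OD/h, divided by the corresponding concentration of paclitaxel.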"}, "[3]": {"tested_on": "HCT-116", "assay": "In vitro cytotoxicity against the paclitaxel sensitive human colon carcinoma cell line HCT116", "assay_type": "functional, cell-based", "summary_of_the_method": "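HCT116 cells exposed to compound for 72 h. Viability read by MTS assay and IC50 derived from it.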"}, "[4]": {"assay": "Compound was evaluated for the median survival time of compound treated mice to that of median survival time of the control mice at a dose of 200 mg/kg/injection", "assay_type": "functional", "summary_of_the_method": "(§1)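 Balb/c × DBA/2 F1 hybrid mice implanted intraperitoneally with a 2% (w/v) brei of M109 lung carcinoma. Treatment was by intraperitoneal injection on days 5 and 8 post-implant. Survival was followed daily to about 75–90 days, with an untreated control group in each experiment. %T/C = median survival of treated mice / median survival of controls × 100.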"}, "[5]": {"assay": "Compound was evaluated for the ratio of IC50 of A2780/tub cell line to that of IC50 of A2780 cell line", "assay_type": "functional", "summary_of_the_method": "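Resistance ratio: IC50 in the A2780/tub line divided by the IC50 in parental A2780.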"}, "[6]": {"tested_on": "A2780", "assay": "In vitro cytotoxicity against the paclitaxel sensitive […]", "assay_type": "functional, cell-based", "conditions": "Homo sapiens"}, "[7]": {"assay": "Compound was evaluated for the median survival time of compound treated mice to that of median survival time of the control mice at a dose of 120 mg/kg/injection"}, "[8]": {"assay": "Compound was evaluated for the median survival time of compound treated mice to that of median survival time of the control mice at a dose of 100 mg/kg/injection", "assay_type": "functional", "summary_of_the_method": "as §1"}}}
{"smiles": "CC(=O)O[C@H]1[C@@H]2CO[C@@H]2[C@@H]2OCOCCOCO[C@H]3C(=O)[C@@]2(C)[C@@H]1[C@H](OC(=O)c1ccccc1)[C@]1(O)C[C@H](OC(=O)[C@H](O)[C@@H](NC(=O)c2ccccc2)c2ccccc2)C(C)=C3C1(C)C", "values": [{"measurement": "R/S ratio", "setting": "[1]", "result": 10}, {"measurement": "Tubulin", "setting": "[2]", "result": 1.49}, {"measurement": "IC50", "setting": "[3]", "result": 3, "unit": "nM"}, {"measurement": "T/C", "setting": "[4]", "result": 174, "unit": "%"}, {"measurement": "R/S ratio", "setting": "[5]", "result": 15}, {"measurement": "IC50", "setting": "[6]", "result": 2.6, "unit": "nM"}]}
{"smiles": "CC(=O)O[C@H]1[C@@H]2CO[C@@H]2[C@@H]2OCOCCOC(=O)O[C@H]3C(=O)[C@@]2(C)[C@@H]1[C@H](OC(=O)c1ccccc1)[C@]1(O)C[C@H](OC(=O)[C@H](O)[C@@H](NC(=O)c2ccccc2)c2ccccc2)C(C)=C3C1(C)C", "values": [{"measurement": "R/S ratio", "setting": "[1]", "result": 31}, {"measurement": "Tubulin", "setting": "[2]", "result": 0.73}, {"measurement": "IC50", "setting": "[3]", "result": 1.9, "unit": "nM"}, {"measurement": "R/S ratio", "setting": "[5]", "result": 32}, {"measurement": "IC50", "setting": "[6]", "result": 2.1, "unit": "nM"}]}
{"smiles": "CC(=O)O[C@H]1[C@@H]2CO[C@@H]2[C@@H]2OCOCC(C)(C)COCO[C@H]3C(=O)[C@@]2(C)[C@@H]1[C@H](OC(=O)c1ccccc1)[C@]1(O)C[C@H](OC(=O)[C@H](O)[C@@H](NC(=O)c2ccccc2)c2ccccc2)C(C)=C3C1(C)C", "values": [{"measurement": "R/S ratio", "setting": "[1]", "result": 11}, {"measurement": "Tubulin", "setting": "[2]", "result": 2.87}, {"measurement": "T/C", "setting": "[7]", "result": 118, "unit": "%"}, {"measurement": "IC50", "setting": "[3]", "result": 17.2, "unit": "nM"}, {"measurement": "R/S ratio", "setting": "[5]", "result": 23}, {"measurement": "IC50", "setting": "[6]", "result": 18, "unit": "nM"}]}
{"smiles": "CC(=O)O[C@H]1[C@@H]2CO[C@@H]2[C@@H]2OCOCCOCO[C@H]3C(=O)[C@@]2(C)[C@@H]1[C@H](OC(=O)c1ccccc1)[C@]1(O)C[C@H](OC(=O)[C@H](O)[C@@H](NC(=O)OC(C)(C)C)c2ccccc2)C(C)=C3C1(C)C", "values": [{"measurement": "T/C", "setting": "[8]", "result": 190, "unit": "%"}, {"measurement": "R/S ratio", "setting": "[1]", "result": 12}, {"measurement": "Tubulin", "setting": "[2]", "result": 0.67}, {"measurement": "IC50", "setting": "[3]", "result": 0.8, "unit": "nM"}, {"measurement": "R/S ratio", "setting": "[5]", "result": 6}, {"measurement": "IC50", "setting": "[6]", "result": 18.5, "unit": "nM"}]}
